Source: ChEMBL document CHEMBL1144395, “Design and synthesis of potent pyridazine inhibitors of p38 MAP kinase” (Bioorg Med Chem Lett, 2005)

What was measured:
[1] = Inhibitory activity against mitogen-activated protein kinase p38; design: species or system Homo sapiens
THP-1 = assay: Inhibitory concentration against TNF-alpha production in THP-1 cells; type: functional, cell-based; settings: Homo sapiens
Cell line = assay: Inhibitory concentration against LPS-induced release of TNF-alpha in human whole blood; type: functional, cell-based
[2] = Inhibitory activity against c-Jun N-terminal kinase 3 (JNK3); design: species or system Homo sapiens
Mus musculus = species on record: Mus musculus; assay: Effective dose against murine LPS challenge model; type: functional
Method in brief: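 Oral dosing to BALB/c mice (n = 5) 1 h before intravenous LPS ([…]); blood taken 90 min after LPS, serum TNF-α measured by ELISA; % inhibition = [(vehicle control − compound)/(vehicle control)] × 100; ED50 derived from this inhibition.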

Rattus norvegicus = species on record: Rattus norvegicus; assay: Effective dose against rat collagen-induced arthritis (CIA) model; type: functional

Compound: C[C@H](Nc1cc(-c2cc(C3CCNCC3)nnc2-c2cccc(C(F)(F)F)c2)ccn1)c1ccccc1
- Ki [1]: 2.1 nM
- IC50 (THP-1): 21.5 nM
- IC50 (Cell line): 5850 nM
- Ki [2]: 2970 nM

Compound: c1ccc(C[C@H]2CN(c3cc(-c4ccncc4)c(-c4cccc5ccccc45)nn3)CCN2)cc1
- Ki [1]: 7.3 nM
- ED50 (Mus musculus): 1.28 mg/kg
- IC50 (THP-1): 67.6 nM
- IC50 (Cell line): 240 nM
- Ki [2]: 160 nM
- ED50 (Rattus norvegicus): 2.7 mg/kg

Compound: CC(C)N[C@H](CNc1cc(-c2ccncc2)c(-c2cccc3ccccc23)nn1)Cc1ccccc1
- Ki [1]: 20.4 nM
- IC50 (THP-1): 110 nM
- Ki [2]: 598 nM

Compound: N[C@H](CNc1cc(-c2ccncc2)c(-c2cccc3ccccc23)nn1)Cc1ccc(F)cc1
- Ki [1]: 1.8 nM
- IC50 (THP-1): 92.2 nM
- IC50 (Cell line): 948 nM
- Ki [2]: 1060 nM

Compound: CC(C)C[C@H]1CN(c2cc(-c3ccncc3)c(-c3cccc4ccccc34)nn2)CCN1
- Ki [1]: 29.7 nM
- IC50 (THP-1): 63.6 nM
- IC50 (Cell line): 547 nM
- Ki [2]: 650 nM

Compound: CC(Nc1nccc(-c2cc(C3CCNCC3)nnc2-c2cccc(C(F)(F)F)c2)n1)c1ccc(F)cc1 (centres undefined)
- Ki [1]: 10.2 nM
- IC50 (THP-1): 93.4 nM
- Ki [2]: > 10000 nM

Compound: O=C(CNc1nccc(-c2cc(C3CCNCC3)nnc2-c2cccc(C(F)(F)F)c2)n1)c1ccccc1
- Ki [1]: 709 nM
- IC50 (THP-1): 1290 nM
- Ki [2]: > 10000 nM

Compound: O=C(CO)N1CCN(c2cc(-c3ccncc3)c(-c3cccc4ccccc34)nn2)C[C@@H]1Cc1ccccc1
- Ki [1]: 31.8 nM
- IC50 (THP-1): 552 nM
- Ki [2]: 72.5 nM

Compound: N[C@H](CNc1cc(-c2ccncn2)c(-c2cccc(C(F)(F)F)c2)nn1)Cc1ccccc1
- Ki [1]: 56.2 nM
- IC50 (THP-1): 40.2 nM
- IC50 (Cell line): 1830 nM
- Ki [2]: > 10000 nM

Compound: CC(N)(CNc1cc(-c2ccncn2)c(-c2cccc(C(F)(F)F)c2)nn1)Cc1ccccc1 (centres undefined)
- Ki [1]: 179 nM
- IC50 (THP-1): 251 nM
- Ki [2]: > 10000 nM

Compound: C[C@H](Nc1nccc(-c2cc(C3CCNCC3)nnc2-c2cccc(C(F)(F)F)c2)n1)c1ccccc1
- Ki [1]: 1.6 nM
- IC50 (THP-1): 5.3 nM
- IC50 (Cell line): 1560 nM
- Ki [2]: 1580 nM

Compound: c1ccc(C[C@@H](CNc2cc(-c3ccncc3)c(-c3cccc4ccccc34)nn2)N2CCCC2)cc1
- Ki [1]: 9.2 nM
- IC50 (THP-1): 5.5 nM
- Ki [2]: 81.5 nM

Compound: O=C(CNc1nccc(-c2cc(C3CCNCC3)nnc2-c2cccc(C(F)(F)F)c2)n1)c1ccc(F)cc1
- Ki [1]: 1770 nM
- IC50 (THP-1): 1240 nM
- Ki [2]: > 10000 nM

Compound: N[C@H](CNc1cc(-c2ccncc2)c(-c2cccc3ccccc23)nn1)Cc1ccccc1
- Ki [1]: 7 nM
- IC50 (THP-1): 50.1 nM
- IC50 (Cell line): 165 nM
- Ki [2]: 735 nM

Compound: O=C(CO)N[C@H](CNc1cc(-c2ccncc2)c(-c2cccc3ccccc23)nn1)Cc1ccccc1
- Ki [1]: 65.9 nM
- IC50 (THP-1): 661 nM
- Ki [2]: 211 nM
